The source made the active and inactive calls. The calls are words filed in the database; no cut-off is given here.
Legend:
[1] = target: DNA topoisomerase 2-alpha (Homo sapiens) (UniProt P11388); assay: Inhibition of human Topo2alpha-mediated kDNA decatenation at 100 uM after 30 mins by SDS-based agarose gel electrophoresis
[2] = target: DNA topoisomerase 2-alpha (Homo sapiens) (UniProt P11388); assay: Poison activity at human Topo2alpha using pUC19 as substrate assessed as DNA cleavage-complex formation at 100 uM measured after 20 mins by ethidium bromide staining based SDS-agarose gel electrophoresis
[3] = system: MCF7; assay: Induction of apoptosis in human MCF7 cells assessed as increase in BAX expression at 75 nM after 48 hrs by Western blot analysis relative to control; assay type: functional
[4] = Binding affinity to DNA (unknown origin) assessed as occurrence of hypochromism after 1 hr by UV-Vis spectrophotometric analysis
Outline: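 UV absorption of DNA near 260 nm, recorded with and without increasing compound concentrations; hypochromism was taken as the binding read-out.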

[5] = target: Cyclin-dependent kinase 1 (Homo sapiens) (UniProt P06493); assay: Inhibition of CDK1 phosphorylation at Thr-161 residue in human MCF7 cells at 50 nM after 48 hrs by Western blot analysis relative to control; assay type: cell-based
Chain of Cyclin-dependent kinase 1 (Homo sapiens) (P06493 whole entry, looked up): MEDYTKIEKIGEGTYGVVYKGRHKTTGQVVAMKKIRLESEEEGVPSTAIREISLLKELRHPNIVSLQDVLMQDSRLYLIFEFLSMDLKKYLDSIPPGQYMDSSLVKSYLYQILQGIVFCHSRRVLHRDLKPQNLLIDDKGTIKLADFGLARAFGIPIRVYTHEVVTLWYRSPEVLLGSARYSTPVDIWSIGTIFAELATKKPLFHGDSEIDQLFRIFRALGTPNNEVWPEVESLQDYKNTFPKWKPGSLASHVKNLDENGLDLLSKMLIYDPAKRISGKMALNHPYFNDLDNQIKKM
Outline: (§1)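 Western blot of MCF-7 lysates after treatment across a concentration series. Probes were CDK1, pCDK1 (Thr 161) and cleaved caspase 3 (17 kDa). Bands were quantified by densitometry as fold change versus untreated control, with at least three repeats.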

[6] = (§2) Cytotoxicity against HEK293T cells assessed as cells growth inhibition after 48 hrs by MTT assay; assay type: functional, cell-based; conditions: Homo sapiens, HEK-293T
Outline: (§3)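 MTT colorimetric assay. HEK-293T (kidney line) and VERO cells were tested, and the IC50 was taken as the concentration giving 50% growth inhibition.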

[7] = system: HEK-293T; assay: as §2; assay type: functional, cell-based; conditions: Homo sapiens; outline: as §3
[8] = Cytotoxicity against African green monkey Vero cells assessed as cells growth inhibition after 48 hrs by MTT assay; assay type: toxicity, cell-based, Chlorocebus sabaeus; outline: as §3
[9] = system: MCF7; assay: Cytotoxicity against human MCF7 cells assessed as cells growth inhibition after 48 hrs by MTT assay; assay type: functional, cell-based
[10] = Cytotoxicity against human MDA-MB-231 cells assessed as reduction in cell viability after 48 hrs by MTT assay; assay type: functional, cell-based; conditions: MDA-MB-231, 48 h
[11] = Cytotoxicity against human MDA-MB-468 cells assessed as reduction in cell viability after 48 hrs by MTT assay; assay type: functional, cell-based; conditions: MDA-MB-468, 48 h
[12] = (§4) Cytotoxicity against HEK293T cells assessed as reduction in colony formation after 48 hrs by crystal violet-staining based assay; assay type: functional; conditions: Homo sapiens, HEK-293T, read-out: LC50 (the source's name)
[13] = system: HEK-293T; assay: as §4; assay type: functional; conditions: Homo sapiens
[14] = Cytotoxicity against African green monkey Vero cells assessed as reduction in colony formation after 48 hrs by crystal violet-staining based assay; assay type: toxicity, cell-based; conditions: chlorocebus sabaeus
[15] = system: MCF7; assay: Cytotoxicity against human MCF7 cells assessed as reduction in colony formation after 48 hrs by crystal violet-staining based assay; assay type: functional, cell-based
[16] = system: MCF7; assay: Induction of apoptosis in human MCF7 cells assessed as chromatin condensation up to 75 nM after 48 hrs by DAPI-nuclear staining based fluorescent microscopic analysis relative to control; assay type: functional, cell-based
Outline: (§5)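 MCF-7 cells exposed to increasing compound concentrations for 48 h before DAPI was added. Nuclei were scored for chromatin condensation and fragmentation, counted as apoptotic nuclei versus untreated cells.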

[17] = system: MCF7; assay: Induction of apoptosis in human MCF7 cells assessed as nuclear fragmentation up to 75 nM after 48 hrs by DAPI-nuclear staining based fluorescent microscopic analysis relative to control; assay type: functional, cell-based; outline: as §5
[18] = system: MCF7; assay: Induction of apoptosis in human MCF7 cells assessed as increase in apoptotic nuclei at 75 nM after 48 hrs by DAPI-nuclear staining based fluorescent microscopic analysis relative to control; assay type: functional; outline: as §5
[19] = system: MCF7; assay: Induction of apoptosis in human MCF7 cells assessed as increase in BAX expression at 50 nM after 48 hrs by Western blot analysis relative to control; assay type: functional
[20] = system: MCF7; assay: Induction of apoptosis in human MCF7 cells assessed as decrease in BCL-XL expression at 50 nM after 48 hrs by Western blot analysis relative to control; assay type: functional
[21] = Downregulation of CDK1 expression in human MCF7 cells at 50 nM after 48 hrs by Western blot analysis relative to control; assay type: functional, cell-based; outline: as §1
[22] = Downregulation of p21 expression in human MCF7 cells at 50 nM after 48 hrs by Western blot analysis relative to control; assay type: functional, cell-based
[23] = Downregulation of p53 expression in human MCF7 cells at 50 nM after 48 hrs by Western blot analysis relative to control; assay type: functional, cell-based
[24] = system: MCF7; assay: Induction of apoptosis in human MCF7 cells assessed as 19 kDa caspase-3 expression level at 50 nM after 48 hrs by Western blot analysis relative to control; assay type: functional
[25] = system: MCF7; assay: Induction of apoptosis in human MCF7 cells assessed as increase in 17 kDa caspase-3 expression at 50 nM after 48 hrs by Western blot analysis relative to control; assay type: functional; outline: as §1
[26] = system: MCF7; assay: Induction of apoptosis in human MCF7 cells assessed as increase in caspase-3 expression at 50 to 75 nM after 48 hrs by TRITC/DAPI-staining based fluorescent microscopic analysis; assay type: functional, cell-based
Outline: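 Caspase 3 immunocytochemistry in MCF-7 cells after increasing compound concentrations. Signal was expressed as densitometric fold change versus untreated control, with at least three repeats.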

[27] = system: MCF7; assay: Antiinvasive activity in human MCF7 cells assessed as reduction in number of invaded colonies at 25 to 75 nM after 48 hrs by crystal violet-staining based colony counting; assay type: functional, cell-based
Outline: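 Matrigel invasion assay in MCF-7 cells exposed to rising compound concentrations; read-out is the number of invaded colonies versus an untreated control.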

[28] = system: MCF7; assay: Inhibition of topoisomerase in human MCF7 cell nuclear lysates assessed as reduction in relaxation of supercoiled plasmid DNA NFkB substrate at 10 to 75 nM after 30 mins by ethidium bromide-staining based agarose gel electrophoresis
Outline: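 Ex vivo topoisomerase assay using MCF-7 nuclear lysate with NFkB plasmid as substrate. Compound ranged from 10 nM to 75 nM, with lanes for plasmid alone and untreated lysate, and an etoposide lane at 45 µM.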

[29] = Cell cycle arrest in human MCF7 cells assessed as accumulation at G2/M phase at 50 nM after 48 hrs by propidium iodide-staining based FACS analysis (reference value: 41 +/- 2.8 %); assay type: functional
[30] = Cell cycle arrest in human MCF7 cells assessed as accumulation at subG1 phase at 100 nM after 48 hrs by propidium iodide-staining based FACS analysis (reference value: 0.8 +/- 0.1 %); assay type: functional
[31] = Inhibition of tubulin polymerization in human MCF7 cells assessed as suppression of protein assembly after 15 mins by spectrophotometric analysis; assay type: cell-based
[32] = system: MCF7; assay: Inhibition of alpha tubulin in human MCF7 cells assessed as distortion in tubulin assembly at 50 to 75 uM by FITC/propidium iodide-staining based assay; assay type: cell-based
Outline: (§6)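 MCF-7 cells were immunostained for α-tubulin with FITC and counterstained with propidium iodide for nuclei. Merged images were inspected for assembly distortion and abnormal mitotic spindles.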

[33] = system: MCF7; assay: Inhibition of alpha tubulin in human MCF7 cells assessed as formation of abnormal mitotic spindle at 50 to 75 uM by FITC/propidium iodide-staining based assay; assay type: cell-based; outline: as §6
[34] = system: MCF7; assay: Induction of apoptosis in human MCF7 cells assessed as decrease in BCL-XL expression at 75 nM after 48 hrs by Western blot analysis relative to control; assay type: functional
[35] = Downregulation of CDK1 expression in human MCF7 cells at 75 nM after 48 hrs by Western blot analysis relative to control; assay type: functional, cell-based; outline: as §1
[36] = target: Cyclin-dependent kinase 1 (Homo sapiens) (UniProt P06493); assay: Inhibition of CDK1 phosphorylation at Thr-161 residue in human MCF7 cells at 75 nM after 48 hrs by Western blot analysis relative to control; assay type: cell-based; outline: as §1
[37] = Downregulation of p21 expression in human MCF7 cells at 75 nM after 48 hrs by Western blot analysis relative to control; assay type: functional, cell-based
[38] = Downregulation of p53 expression in human MCF7 cells at 75 nM after 48 hrs by Western blot analysis relative to control; assay type: functional, cell-based
[39] = system: MCF7; assay: Induction of apoptosis in human MCF7 cells assessed as 19 kDa caspase-3 expression level at 75 nM after 48 hrs by Western blot analysis relative to control; assay type: functional
[40] = system: MCF7; assay: Induction of apoptosis in human MCF7 cells assessed as increase in 17 kDa caspase-3 expression at 75 nM after 48 hrs by Western blot analysis relative to control; assay type: functional; outline: as §1

Chain of DNA topoisomerase 2-alpha (Homo sapiens) (P11388 whole entry): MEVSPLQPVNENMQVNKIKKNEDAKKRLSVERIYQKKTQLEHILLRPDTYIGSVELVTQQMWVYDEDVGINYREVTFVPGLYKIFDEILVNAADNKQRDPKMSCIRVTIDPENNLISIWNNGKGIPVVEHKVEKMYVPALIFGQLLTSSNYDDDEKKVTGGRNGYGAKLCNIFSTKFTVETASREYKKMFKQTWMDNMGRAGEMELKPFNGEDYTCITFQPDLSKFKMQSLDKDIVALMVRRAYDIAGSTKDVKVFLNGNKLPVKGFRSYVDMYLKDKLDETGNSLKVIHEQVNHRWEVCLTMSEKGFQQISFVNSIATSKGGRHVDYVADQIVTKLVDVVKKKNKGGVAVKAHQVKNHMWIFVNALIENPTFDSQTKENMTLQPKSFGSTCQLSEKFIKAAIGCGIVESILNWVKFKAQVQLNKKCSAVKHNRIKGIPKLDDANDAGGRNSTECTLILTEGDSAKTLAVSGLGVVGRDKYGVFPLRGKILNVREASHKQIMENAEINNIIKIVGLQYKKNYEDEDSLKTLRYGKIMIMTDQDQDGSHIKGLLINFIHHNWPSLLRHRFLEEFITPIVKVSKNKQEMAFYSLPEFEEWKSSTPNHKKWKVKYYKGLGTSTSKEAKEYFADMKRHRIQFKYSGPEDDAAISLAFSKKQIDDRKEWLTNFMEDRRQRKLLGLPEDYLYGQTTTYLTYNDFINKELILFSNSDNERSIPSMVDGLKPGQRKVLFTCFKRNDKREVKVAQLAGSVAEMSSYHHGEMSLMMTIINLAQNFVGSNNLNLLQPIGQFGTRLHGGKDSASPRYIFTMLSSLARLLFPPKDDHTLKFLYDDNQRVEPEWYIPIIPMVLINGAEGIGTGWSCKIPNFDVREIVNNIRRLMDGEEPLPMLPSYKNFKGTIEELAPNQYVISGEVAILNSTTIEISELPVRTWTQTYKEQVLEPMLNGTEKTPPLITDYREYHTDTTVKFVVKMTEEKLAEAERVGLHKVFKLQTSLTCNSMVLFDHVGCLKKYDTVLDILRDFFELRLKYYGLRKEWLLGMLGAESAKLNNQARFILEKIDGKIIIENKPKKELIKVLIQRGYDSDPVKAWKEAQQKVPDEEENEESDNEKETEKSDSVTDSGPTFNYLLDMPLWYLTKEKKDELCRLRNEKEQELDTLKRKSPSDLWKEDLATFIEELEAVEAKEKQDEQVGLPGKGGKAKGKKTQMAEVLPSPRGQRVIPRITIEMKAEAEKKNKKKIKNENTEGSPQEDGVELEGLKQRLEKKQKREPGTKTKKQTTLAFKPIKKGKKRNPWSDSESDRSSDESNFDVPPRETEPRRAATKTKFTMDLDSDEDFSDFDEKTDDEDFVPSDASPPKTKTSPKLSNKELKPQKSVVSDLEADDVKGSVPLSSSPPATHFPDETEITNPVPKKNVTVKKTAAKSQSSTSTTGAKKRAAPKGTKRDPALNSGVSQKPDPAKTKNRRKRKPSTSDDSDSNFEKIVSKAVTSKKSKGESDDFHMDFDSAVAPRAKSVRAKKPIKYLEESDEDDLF

## COc1ccc(/C=C2\N=C3C=CC=CN3C2=O)cc1
[1]
  inhibition: Active
[2]
  Activity: Active
[3]
  fold change (FC): 2
[4]
  Kb: 2e+06 M⁻¹
[5]
  fold change (FC): 1.2
[6]
  IC50: 60 nM
[7]
  growth inhibition (GI): Dose-dependent effect
[8]; African green monkey (Chlorocebus sabaeus), Vero cells
  IC50 at 48 h: 1500 nM
[8]; chlorocebus sabaeus, vero, 48 h
  growth inhibition (GI): Dose-dependent effect
[9]
  growth inhibition (GI): Dose-dependent effect
[10]
  IC50: 64 nM
[11]
  IC50: 60 nM
[12]
  CC50: 60 nM
[13]
  Activity: Dose-dependent effect
[14]; Vero cells, read-out: LC50
  CC50 at 48 h: 1500 nM
[14]; vero, 48 h
  Activity: Dose-dependent effect
[15]
  Activity: Dose-dependent effect
[16]
  Activity: Active
[17]
  Activity: Active
[18]
  fold change (FC): >6
[19]
  fold change (FC): 1.2
[20]
  fold change (FC): 0.9
[21]
  fold change (FC): 0.9
[22]
  fold change (FC): 1.4
[23]
  fold change (FC): 1.4
[24]
  fold change (FC): 1.4
[25]
  fold change (FC): 1.6
[26]
  Activity: Dose-dependent effect
[27]
  Activity: Active
[28]
  inhibition: Active
[29]
  Activity: 80.1%
[30]
  Activity: 20.2%
[31]
  IC50: 54 nM
[32]
  inhibition: Active
[33]
  inhibition: Active
[34]
  fold change (FC): 0.2
[35]
  fold change (FC): 0.2
[36]
  fold change (FC): 2
[37]
  fold change (FC): 2.5
[38]
  fold change (FC): 2.5
[39]
  fold change (FC): 1.6
[40]
  fold change (FC): 2
